Assays:
[1] = Insulin pharmacokinetics after ID; assay type: in vivo, human; details: for Insulin AUC 0–1 / Insulin AUC 0–1.5 / Insulin AUC 4–6: SD; for Cmax, median / Insulin AUC (360 min), median / Tmax, median: 0.2 U/kg
Outline: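 Open-label randomized crossover in type 2 diabetics (30–70 y, BMI <35, HbA1c 6.5%–10%, drug-naive or metformin only). Insulin aspart 0.2 U/kg into right lower abdomen, intradermal via MicronJet or SC via pen, 4–14 days apart, fasting or pre-standard meal. Blood at −5 min, baseline, every 10 min to 2 h, then every 30 min to 6 h. Insulin measured by immunoassay; AUC, partial AUCs, AUCID/AUCSC derived.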

[2] = system: patients with type 2 diabetes; assay: Safety and tolerability: adverse events, pain per visual analog scale; assay type: in vivo, human
Outline: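 All enrolled patients were analysed for safety. Injection-site reactions, AEs and SAEs were recorded on study days and later visits, with their relation to the intervention. Insertion pain was rated on a visual analog scale and preference was surveyed. Intradermal vs SC tolerability was compared within subjects by Wilcoxon paired test.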

[3] = ID via MicronJet needle, all patients, n = 14
[4] = ID via MicronJet needle, before standard meal test, n = 3
[5] = SC conventional needle, all patients, n = 14
[6] = SC conventional needle, before standard meal test, n = 3
[7] = SC conventional needle, fasting, n = 11

Substance: Insulin aspart
- Insulin AUC 0–1 ([1]; ID MicronJet, 0–1 h, fasting population n = 11, mean ± SD): 3695.2 ± 1593.3 μU/mL/min
- Insulin AUC 0–1.5 ([1]; ID MicronJet, 0–1.5 h, fasting population n = 11, mean ± SD): 4912.0 ± 2154.6 μU/mL/min
- Insulin AUC 0–1.5 ([1]; ID MicronJet, 0–1.5 h postinjection, overall population n = 14, mean ± SD): 5156.3 ± 1988.7 μU/mL/min
- Insulin AUC 4–6 ([1]; ID MicronJet, 4–6 h, fasting population n = 11, mean ± SD): 2027.3 ± 946.5 μU/mL/min
- Insulin AUC 4–6 ([1]; ID MicronJet, 4–6 h postinjection, overall population n = 14, mean ± SD): 2054.4 ± 857.7 μU/mL/min
- Cmax, median [1, 3]: 80 μU/mL
- Insulin AUC (360 min), median [1, 3]: 9913.75 μU/mL/min
- Tmax, median [1, 3]: 0.583 h
- Cmax, median [1, 4]: 95 μU/mL
- Insulin AUC (360 min), median [1, 4]: 12690 μU/mL/min
- Tmax, median [1, 4]: 0.833 h
- Cmax, median ([1]; ID via MicronJet needle, fasting, n = 11): 79 μU/mL
- Cmax, median [1, 5]: 55 μU/mL
- Insulin AUC (360 min), median [1, 5]: 10936.25 μU/mL/min
- Tmax, median [1, 5]: 1.46 h
- Cmax, median [1, 6]: 68 μU/mL
- Insulin AUC (360 min), median [1, 6]: 13960 μU/mL/min
- Tmax, median [1, 6]: 1.17 h
- Cmax, median [1, 7]: 54.5 μU/mL
- Insulin AUC (360 min), median [1, 7]: 10,407.5 μU/mL/min
- Tmax, median ([1]; SC via NovoPen conventional needle, fasting, n = 11, type 2 diabetes): 1.5 h
- Insulin AUC 0–1 ([1]; SC, 0–1 h, fasting population n = 11, mean ± SD): 2346.1 ± 609.7 μU/mL/min
- Insulin AUC 0–1 ([1]; SC, 0–1 h postinjection, overall population n = 14, mean ± SD, post hoc): 2534.1 ± 737.1 μU/mL/min
- Insulin AUC 0–1.5 ([1]; SC, 0–1.5 h, fasting population n = 11, mean ± SD): 3647.7 ± 904.0 μU/mL/min
- Insulin AUC 0–1.5 ([1]; SC, 0–1.5 h postinjection, overall population n = 14, mean ± SD): 4035.4 ± 1255.9 μU/mL/min
- Insulin AUC 4–6 ([1]; SC, 4–6 h, fasting population n = 11, mean ± SD): 2903.3 ± 1571.9 μU/mL/min
- Insulin AUC 4–6 ([1]; SC, 4–6 h postinjection, overall population n = 14, mean ± SD): 2929.0 ± 1412.1 μU/mL/min
- Subjects experiencing AEs ([2]; 17 patients in safety analysis, 5 AEs in total): 3 of 17
- Local AEs (injection site reactions) ([2]; all 17 patients, ID and SC injections): No local AEs (injection site reactions) were reported

Reference: article PMC5035373 (Diabetes Technology & Therapeutics, 2016)
